Rows were chosen to be rich in hits. Some 6.4% of all compounds tested hit in one or more screens of this group.
PostGolgi yeast: phenotypic screen on post-Golgi transport, primary screen. post-Golgi transport phenotypic cell assay. inhibition, % at 10 µM. hit rate 0.9% among 98,000;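 note: yeast cells grown in 1536-well plates; yeast grown about 18 h at 30C before absorbance read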
PLK1 kinase inh: human PLK1 kinase inhibitors, primary screen, biochemical, TR-FRET. Serine/threonine-protein kinase PLK1 (Homo sapiens), P53350. recombinant PLK1 kinase, TR-FRET peptide phosphorylation. inhibition, % at 10 µM. hit rate 0.53% among 97,000;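 active = inhibition of 50% or more in the single-concentration screen; inactive = inhibition below 50%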;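 note: 0% = DMSO max control and 100% = H-89 dihydrochloride min control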
PostGolgi ctrl: growth inhibition of yeast control strain, primary screen, counter-screen for post-Golgi transport modulator project; efflux-deficient yeast background strain, growth absorbance A615, 16 h; inhibition, % at 10 µM; hit rate 5% among 98,000; AID 738, 2007
EphB4 ephrin blk: EphB4-ephrin-B2 interaction antagonists, primary screen, biochemical, TNYL-RAW peptide probe, fluorescence polarization | Ephrin type-B receptor 4 (Homo sapiens), P54760 | EphB4 LBD / TNYL-RAW-Alexa532 peptide | inhibition, % at 7 µM | hit rate 0.15% among 97,000;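 active = inhibition above the screen-wide mean inhibition plus 3 SD, cut at about 15% in these data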;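 note: 0% = DMSO wells and 100% = excess unlabeled TNYL-RAW peptide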
HIV Rev-RRE inh: HIV-1 Rev-RRE binding inhibitors, primary screen, biochemical, FRET, protein-RNA interaction; P05866; Rev peptide-RRE RNA binding; inhibition, % at 8 µM; hit rate 0.79% among 97,000; AID 704, 2007;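 active = inhibition above the screen-wide mean plus 3 SD, cut at about 35% in these data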;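 note: 0% = median DMSO wells and 100% = median Neomycin B control wells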
Target sequence (P05866 whole entry, looked up): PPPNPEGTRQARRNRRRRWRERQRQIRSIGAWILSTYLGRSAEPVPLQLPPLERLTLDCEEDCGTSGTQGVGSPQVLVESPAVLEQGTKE
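Material: labelled RRE RNA duplex and labelled Rev peptide / Buffer or medium: HEPES pH 7.5 salt buffer with EDTA / Compound dosing: single point, 8 µM final nominal compound concentration / Benchmarks: DMSO low control, neomycin B high control / Timing: 5 min preincubation and 15 min binding, 25 °C / Technique: FRET fluorescence readout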
Plk1 PBD FP: Plk1 polo box domain binding inhibitors, primary screen, biochemical, fluorescence polarization; Plk1 PBD phosphopeptide binding; inhibition, %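 (tested at about 20 µM)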; hit rate 0.13% among 97,000; AID 693, 2007; in the data active = inhibition above about 34%, passing the limit was not always enough
An asterisk follows results filed as active; nt = no result given. Cut-off read from the data, not from the text of the source, unless noted: active = inhibition above about 30%; inactive = the rest.

SMILES	PostGolgi yeast	PLK1 kinase inh	PostGolgi ctrl	EphB4 ephrin blk	HIV Rev-RRE inh	Plk1 PBD FP
Cc1ccc(C(=O)NC(N2CCCC2)C(Cl)(Cl)Cl)cc1 (centres undefined)	-1	-17	-4	5	6	10
Cn1c(NC(=O)c2ccccc2)c(-c2ccccn2)c(=O)c2ccccc21	8	7	-2	-10	6	-12
Cn1c(Sc2ccc(C(F)(F)F)cc2[N+](=O)[O-])nnc1-c1ccccc1	-5	-14	2	-2	1	-22
Cn1c(=O)n(CCc2ccccc2)c(=O)c2c1nc1n2CCCN1CCc1ccccc1	6	-4	37*	0	2	-23
COc1cc(/C=C(\C#N)C(=O)Nc2ccc(SC(F)F)cc2)cc(OC)c1OC	4	-7	6	9	4	-6
Cn1c(NC(=O)c2cccs2)c(-c2cccs2)c(=O)c2ccccc21	4	0	32*	3	9	-5
N#Cc1c(N)nc2c3c(sc(=N)c2c1N)NC(=O)CC3c1ccccc1 (centres undefined)	-2	-23	-2	-2	49*	-12
CCOC(=O)N1CCC(NC(=O)C2CCCN(C(=O)N3CCOc4ccccc43)C2)CC1 (centres undefined)	-6	nt	10	nt	nt	nt
Fc1ccc(Sc2nc(-c3ccccc3)nnc2C(F)(F)F)cc1	16	3	72*	-2	12	-14
CCCC(=O)Nc1nc2ccc(NC(=O)c3ccc(Br)o3)cc2s1	-4	-9	41*	3	11	-9
CCN(CC)C(=O)CSc1nc2ccccc2c(=O)[nH]1	15	-6	6	2	5	-4
c1nc(N2CCOCC2)c2[nH]cnc2n1	nt	63*	nt	0	10	1
CC1CCCCN1Cc1nc2c(c(=O)n(C)c(=O)n2C)n1CCc1ccccc1 (centres undefined)	-5	5	38*	3	11	-7
CC1CCc2c(sc3ncnc(NCCCOC(C)C)c23)C1 (centres undefined)	2	5	32*	1	7	-1
Cc1ccc(OCc2nc(C#N)c(NCc3ccc4c(c3)OCO4)o2)cc1	1	-11	31*	1	16	-9
Cc1ccc(-c2ccc(=O)n(CC(=O)N3CCN(c4cc(Cl)ccc4C)CC3)n2)cc1	17	-4	47*	4	3	3
COc1ccccc1NC(=O)COc1ccc(C(F)(F)F)cc1[N+](=O)[O-]	nt	-6	nt	4	13	-15
COC(=O)C1=C(CN2CCCc3ccccc32)NC(=O)NC1c1ccc(F)cc1 (centres undefined)	-2	nt	11	nt	nt	nt
CCN(CC)CC#CCC(C)(c1ccccc1)c1ccccc1	-2	-12	6	2	10	8
O=S(=O)(Nc1ccc(S(=O)(=O)N2CCCCC2)cc1)c1ccc(Br)s1	-2	-13	12	5	5	8
Cc1sc2nc(CN(Cc3cccs3)C(=O)NC3CCCCC3)[nH]c(=O)c2c1C	-5	57*	43*	-10	4	30
CCOC(=O)C1=C(O)/C(=C/c2cc(OC)c(OC)c(OC)c2)N=C1C	4	-7	5	4	-3	-10
COc1ccc(-c2cc(C(=O)NCC(C)C)no2)cc1	-8	-12	0	2	1	-15
CCc1ccc(N=c2c([N+](=O)[O-])nn(-c3ccccc3)n2O)cc1	7	-15	34*	-3	7	-4
Cc1ccc2c(c1)cc(CN(Cc1cccs1)C(=O)c1ccco1)c1nnnn12	6	-13	42*	1	2	0
Cc1ccc[n+](C(C)C(=O)Nc2ccc(C)c([N+](=O)[O-])c2)c1 (centres undefined)	8	-4	3	-5	0	-17
O=C(C1CCCO1)N1CCN(S(=O)(=O)c2ccccc2)CC1 (centres undefined)	-16	-2	36*	4	8	-16
Nc1c(N2CCCC2)cc(Cl)c2nonc12	-3	7	4	0	41*	-41
O=c1[nH]c2ccsc2c(=O)n1-c1ccc(F)c(Cl)c1	14	2	0	6	10	-18

Assay outcomes deposited in PubChem by several laboratories.
